A short description of series [1]: Phase I two-way crossover study: plasma pharmacokinetics of trazpiroben and M23. The conditions noted are these: for AUC∞, geometric mean (mean CV%) / C max, geometric mean (geometric CV%) / T max, median (min, max) / t 1/2z, mean (SD): plasma trazpiroben; for AUC∞, geometric mean (mean CV%): n = 12. Type of series: in vivo, humans (healthy adults). A digest of the protocol:
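Open-label crossover in healthy adults fasted ≥10 h: a single oral 25 mg capsule, alone or right after a 30-min i.v. infusion of 600 mg rifampin, with ≥7-day washout. Parent and metabolite were measured by LC-MS/MS (range 0.1–50.0 ng/ml; BLOQ set to zero). Noncompartmental analysis used actual sampling times.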

In series [2] the test system is cytosolic NADPH-dependent reductases. To be noted: in vitro; cited from earlier work.
Series [3] concerns CYP3A4. The conditions noted are these: in vitro; cited from earlier work.
Series [4] relates to CYP isoforms. The conditions noted are these: in vitro, clinically relevant dose (0.06 μM); cited from earlier work.
Series [5] relates to OATP1B1/1B3. The conditions noted are these: in vitro; cited from earlier work.
Series [6] concerns breast cancer resistance protein (BCRP). The conditions noted are these: in vitro; cited from earlier work.
Series [7] relates to MATE1. The conditions noted are these: at a clinically relevant dose; cited from earlier work.
Setting [8] is: trazpiroben 25 mg + rifampin 600 mg i.v.

These results are taken from paper PMC9199876 (Clinical and Translational Science, 2022).

Values joined by “and” are separate entries in the source; they are usually repeats but may differ in a detail not shown here. Identical values can stand only once.

In the case of `O=C(O)c1cccc(CN2CN(C3CCCCC3)C3(CCN(CCCC(=O)c4ccccc4)CC3)C2=O)c1` [trazpiroben, Trazpiroben], the “participants with detectable levels of plasma trazpiroben” value in series [1] (0.5 h, co-administered with rifampin) was “all participants”; in series [1] (0.5 h after trazpiroben alone), 92%; in series [1] (12 h after trazpiroben alone), 92%; in series [1] (16 h after trazpiroben alone), 42%; in series [1] (16 h post dose, trazpiroben + rifampin), 83%. Also, the “AUC∞, geometric mean (mean CV%)” value in series [1] (single oral trazpiroben 25 mg alone) is 32.7 ng*h/ml and 32.68 (23.9) ng*h/ml; in series [1] (trazpiroben 25 mg oral + rifampin 600 mg i.v.), 168.5 (49.9) ng*h/ml. Besides, the figures for the “C max, geometric mean (geometric CV%)” value in series [1] (setting [8]) and in series [1] (trazpiroben 25 mg alone) were 89.62 (68.6) ng/ml and 14.37 (38.7) ng/ml, respectively. Besides, the “T max, median (min, max)” value was 1.002 (0.49, 2.00) h in series [1] (setting [8]) and 1.037 (0.50, 2.00) h in series [1] (trazpiroben 25 mg alone). Further, the “t 1/2z, mean (SD)” value in series [1] (setting [8]) was 2.028 ± 0.3449 h; in series [1] (trazpiroben 25 mg alone), 4.229 ± 3.7897 h. In addition, the entries for the “CL/F, geometric mean (geometric CV%)” value in series [1] (setting [8]) and in series [1] (trazpiroben 25 mg alone) were 148.4 (49.9) L/h and 765.1 (23.9) L/h, respectively. The “V z/F, geometric mean (geometric CV%)” value in series [1] (setting [8]) is listed as 428.1 (49.9) L; in series [1] (trazpiroben 25 mg alone) it was 3469 (70.7) L. The “share of metabolism via non-CYP cytosolic NADPH-dependent reductases (to M23)” value in series [2] is 56.7%. Further, the “share of metabolism via CYP3A4” value in series [3] is 25.8%. For the same molecule, the “induction of CYP isoforms” value in series [4] is “does not induce”. Further, the “substrate of OATP1B1/1B3” value in series [5] is “substrate”. In addition, in series [6], the “substrate of BCRP” value is on record as “not a substrate”. Further, the “inhibitor of MATE1” value in series [7] is “not an inhibitor”.
